One may read the IC50 as the midpoint of a concentration-inhibition curve.

“Also recorded” adds a separate entry of the source. Where only a bound is given, the exact number is not on record here.

The values below come from paper PMC4067939 (Bioorganic & medicinal chemistry, 2014).

For experiment [1], the target named is T1, GGDPS (Homo sapiens, UniProt O95749).
T1 sequence (O95749 1-300): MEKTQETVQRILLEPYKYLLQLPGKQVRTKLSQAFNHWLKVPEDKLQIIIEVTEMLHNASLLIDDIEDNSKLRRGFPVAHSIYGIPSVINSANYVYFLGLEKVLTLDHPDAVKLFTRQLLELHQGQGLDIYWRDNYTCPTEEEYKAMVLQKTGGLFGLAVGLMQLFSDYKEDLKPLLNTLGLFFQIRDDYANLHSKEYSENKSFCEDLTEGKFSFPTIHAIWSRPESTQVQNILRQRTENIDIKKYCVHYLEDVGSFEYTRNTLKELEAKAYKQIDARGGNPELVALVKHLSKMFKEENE
Particulars: cited from earlier work.

For experiment [2], the system named is Rab6 geranylgeranylation in RPMI-8226 cells. The format is cell-based, human. Particulars: 10 µM, 48 hours, Figure 3A. An outline of the steps: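 Triton X-114 lysis gave aqueous (cytosolic) and detergent (membrane) fractions. Equal protein (BCA) was run on SDS-PAGE and blotted to PVDF for Rab6 with HRP/ECL detection. Loading controls were β-tubulin (aqueous) and calnexin (detergent). Gels represent two independent experiments.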

For experiment [3], the system named is Rap1a geranylgeranylation in RPMI-8226 cells. As to the kind of experiment: Immunoblot of unmodified Rap1a in RPMI-8226 cells. Particulars: 48 hours; for disruption of Rap1a geranylgeranylation (accumulation of unmodified Rap1a): 10 µM, Figure 3A; for concentration at which unmodified Rap1a is observed: tested at 0.1, 1, 10 µM. The format is cell-based, human. In outline:
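Whole-cell lysates were made in RIPA buffer with protease/phosphatase inhibitors, BCA-normalised, and run on SDS-PAGE/PVDF immunoblot. The antibody recognises only unmodified Rap1a; β-tubulin was the loading control; detection was HRP/ECL. Gels represent two independent experiments.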
On the technique in general: A western blot detects proteins with antibodies after separation by electrophoresis.

Experiment [4] relates to monoclonal protein trafficking in RPMI-8226 cells. Kind of experiment: Monoclonal protein quantitation. Type of experiment: cell-based, human. Conditions: 10 µM, 48 hours, Figure 5. An outline of the steps:
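Cells were lysed in RIPA with protease/phosphatase inhibitors and protein measured by BCA. Intracellular lambda light chain was quantified by human lambda light chain ELISA. Results are % untreated control, mean ± SD, n=3, unpaired two-tailed t-test (α 0.05).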

The target of experiment [5] is T2, GGTase II (Rattus norvegicus, UniProt Q08602+Q08603).
T2 sequence (Q08602 1-567): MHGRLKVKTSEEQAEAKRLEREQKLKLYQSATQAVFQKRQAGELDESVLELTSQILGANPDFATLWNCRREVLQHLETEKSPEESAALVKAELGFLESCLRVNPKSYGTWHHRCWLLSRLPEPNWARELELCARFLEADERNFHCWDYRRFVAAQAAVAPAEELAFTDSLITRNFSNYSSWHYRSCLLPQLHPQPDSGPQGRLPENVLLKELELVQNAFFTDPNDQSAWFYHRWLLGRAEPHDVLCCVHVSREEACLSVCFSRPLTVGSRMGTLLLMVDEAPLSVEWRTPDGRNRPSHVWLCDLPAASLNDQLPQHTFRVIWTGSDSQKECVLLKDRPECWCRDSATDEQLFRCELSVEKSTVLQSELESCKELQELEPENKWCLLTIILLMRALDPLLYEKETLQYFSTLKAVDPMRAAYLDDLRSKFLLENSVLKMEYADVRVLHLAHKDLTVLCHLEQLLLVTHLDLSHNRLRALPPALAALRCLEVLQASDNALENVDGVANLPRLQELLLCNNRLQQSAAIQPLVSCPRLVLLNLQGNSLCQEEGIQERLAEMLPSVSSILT
T2 sequence (Q08603 1-331): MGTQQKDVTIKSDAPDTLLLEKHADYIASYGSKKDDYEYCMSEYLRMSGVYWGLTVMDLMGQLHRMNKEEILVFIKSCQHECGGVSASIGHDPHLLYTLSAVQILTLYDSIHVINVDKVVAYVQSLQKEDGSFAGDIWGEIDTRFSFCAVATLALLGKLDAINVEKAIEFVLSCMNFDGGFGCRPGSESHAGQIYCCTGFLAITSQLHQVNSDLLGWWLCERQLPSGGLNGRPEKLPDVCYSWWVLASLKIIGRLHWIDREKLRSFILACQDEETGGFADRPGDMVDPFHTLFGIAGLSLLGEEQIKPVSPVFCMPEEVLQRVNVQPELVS
Kind of experiment: GGTase II enzyme assay. Type of experiment: biochemical. Particulars: for inhibitory activity against GGTase II: at concentrations up to 1 mM. In outline:
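Reaction mix: 30 nM recombinant GGTase II, 2 µM His-tagged Rab1A (E. coli-expressed, Ni-NTA purified) and 1 µM REP-2 in 50 mM sodium HEPES, 5 mM MgCl₂, 1 mM DTT, 1 mM NP-40, ±test compound. Started with 5 µM [³H]-GGPP, 20 min at 37 °C, stopped with 10% HCl/EtOH. P-81 filters were EtOH-washed and scintillation-counted. IC50 came from concentration-response curves.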

The target in a further experiment is FTase (Rattus norvegicus, UniProt Q02293+Q04631). As to the kind of experiment: FTase enzyme assay. Type of experiment: biochemical. In outline:
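Ran 1 h at 30 °C, then ice and acetonitrile/5% HCl stop. Centrifuged supernatant went to HPLC with fluorescence detection of prenylated peptide. IC50 came from concentration-response curves.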

Experiment [6] concerns the target T1, GGDPS. Kind of experiment: GGDPS enzyme assay. The format is biochemical. Particulars: in vitro enzyme assay.
The subject of experiment [7] is intracellular GGPP levels in RPMI-8226 cells. Kind of experiment: Measurement of intracellular GGPP levels in RPMI-8226 cells. Conditions: 1 µM, 24 hours, Figure 4. Type of experiment: cell-based, human. In outline:
(§1)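 Isoprenoid pyrophosphates were extracted in butanol/75mM ammonium hydroxide/ethanol (1:1.25:2.75) and dried under nitrogen. FPP was coupled to fluorescent GCVLS by FTase and GGPP to GCVLL by GGTase I. Peptides were quantified by reversed-phase HPLC-fluorescence. Results are % untreated control, mean ± SD, n=2, unpaired two-tailed t-test.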

Experiment [8] addresses T2, GGTase II. Particulars: ref our prior studies; cited from earlier work.
Experiment [9] relates to intracellular FPP levels in RPMI-8226 cells. Kind of experiment: Measurement of intracellular FPP levels in RPMI-8226 cells. Conditions: 1 µM, 24 hours, Figure 4. The format is cell-based, human. An outline of the steps:
as §1

Consider `CC(C)=CCC/C(C)=C/CC(C/C=C(\C)CCC=C(C)C)(P(=O)(O)O)P(=O)(O)O` [DGBP, digeranyl bisphosphonate, reference compound], for which the “mode of GGDPS inhibition” value at GGDPS [1] is recorded as “competitive with respect to FPP as opposed to IPP”. Besides, the “disruption of Rab6 geranylgeranylation (Rab6 in aqueous fraction)” value (from here on “disruption … (Rab6 in aqueous fraction)”) in [2] was “accumulation of unmodified Rap1a and Rab6”. Besides, the “disruption of Rap1a geranylgeranylation (accumulation of unmodified Rap1a)” value (from here on “disruption … (accumulation of unmodified Rap1a)”) in [3] is “accumulation of unmodified Rap1a and Rab6”. In experiment [3] (Figure 3B), the “concentration at which unmodified Rap1a is observed” value worked out at 10 µM. Besides, in experiment [4], the “effect on intracellular lambda light chain levels” value was “accumulation of intracellular lambda light chain”.

Consider `CC(C)=CCC[C@@]1(C)O[C@@H]1Cn1cc(CC(P(=O)([O-])[O-])P(=O)([O-])[O-])nn1.[Na+].[Na+].[Na+].[Na+]` (racemic) [Compound 12, Sodium (E)-(2-(1-((3-methyl-3-(4-methylpent-3-en-1-yl)oxiran-2-yl)methyl)-1H-1,2,3-triazol-4-yl)ethane-1,1-diyl)bis(phosphonate)], for which, in [2], the “disruption … (Rab6 in aqueous fraction)” value was “neither of the epoxide derivatives (12 and 20) displayed activity in this assay”. For the same compound, at GGTase II [5], the half-maximal inhibitory concentration (IC50) was over 1000 µM and the “inhibitory activity against GGTase II” value was “neither of the individual olefin isomers (11 or 19) nor the related epoxides (12 or 20) displayed inhibitory activity”. Moreover, the “disruption … (accumulation of unmodified Rap1a)” value in [3] was “neither of the epoxide derivatives (12 and 20) displayed activity in this assay”.

On to `CC(C)=CCC/C(C)=C\CC(C/C=C(/C)CCC=C(C)C)(P(=O)(O)O)P(=O)(O)O` [dineryl bisphosphonate], for which the “fold less potent GGDPS inhibitor than DGBP” value at GGDPS [1] is given as “approximately 14 fold”.

With `CC(C)=CCCC(C)=CCC(CC=C(C)CCC=C(C)C)(P(=O)(O)O)P(=O)(O)O` [geranyl/neryl], the “fold less potent GGDPS inhibitor than DGBP” value on GGDPS [1] is “approximately 14 fold”.

Take `CC(C)=CCC/C(C)=C/CC/C(C)=C/CC(P(=O)(O)O)P(=O)(O)O` [Compound 21, 2E,6E-farnesyl bisphosphonate]: at GGDPS [1] (ref earlier studies), the “fold more potent than the 2E,6Z-isomer 22” value is given as “about 6 fold”.

As to “2E,6Z-farnesylbisphosphonate [Compound 22]”, the “fold less potent GGDPS inhibitor than the 2E,6E-isomer” value on GGDPS [1] (farnesyl bisphosphonate isomers) was “approximately 6 fold”.

For the compound `CC(C)=CCC/C(C)=C/Cn1cc(CC(P(=O)([O-])[O-])P(=O)([O-])[O-])nn1.[Na+].[Na+].[Na+].[Na+]` [Compound 11, Sodium (E)-(2-(1-(3,7-dimethylocta-2,6-dien-1-yl)-1H-1,2,3-triazol-4-yl)ethane-1,1-diyl)bis(phosphonate)], the 50% inhibitory concentration (IC50) at FTase is over 500 µM; against GGTase II [5], over 1000 µM. On GGTase II [5], the “inhibitory activity against GGTase II” value is on record as “neither of the individual olefin isomers (11 or 19) nor the related epoxides (12 or 20) displayed inhibitory activity”. For the same compound, the “disruption … (accumulation of unmodified Rap1a)” value in experiment [3] is on record as “only weakly disrupted Rap1a geranylgeranylation”. In addition, the “disruption of Rap1a geranylgeranylation at 10 µM” value in [3] (Figure 3B) was “only weakly disrupted Rap1a geranylgeranylation”. The “effect on intracellular lambda light chain levels” value in experiment [4] is “has no effect on intracellular light chain levels”.

Turning to `CC(C)=CCCC(C)=CCC(P(=O)(O)O)P(=O)(O)O` [geranyl bisphosphonate], the “potency relative to the corresponding neryl bisphosphonate” value at GGDPS [1] (monoalkyl series) was “at least one order of magnitude more potent”.

For `CC(C)=CCC[C@]1(C)O[C@@H]1Cn1cc(CC(P(=O)([O-])[O-])P(=O)([O-])[O-])nn1.[Na+].[Na+].[Na+].[Na+]` (racemic) [Compound 20, Sodium (Z)-(2-(1-((3-methyl-3-(4-methylpent-3-en-1-yl)oxiran-2-yl)methyl)-1H-1,2,3-triazol-4-yl)ethane-1,1-diyl)bis(phosphonate)], the “disruption … (Rab6 in aqueous fraction)” value in experiment [2] was “neither of the epoxide derivatives (12 and 20) displayed activity in this assay”. For the same compound, the “GGDPS activity, comparison in words” value on GGDPS [6] is “reduces the activity against GGDPS to a level comparable to the geranyl triazole”. Also, on GGTase II [5], the concentration for half-maximal inhibition (IC50) is over 1000 µM and the “inhibitory activity against GGTase II” value is recorded as “neither of the individual olefin isomers (11 or 19) nor the related epoxides (12 or 20) displayed inhibitory activity”. Also, the “disruption … (accumulation of unmodified Rap1a)” value in experiment [3] was “neither of the epoxide derivatives (12 and 20) displayed activity in this assay”.

For `CC(C)=CCCC(C)=CCn1cc(CC(P(=O)([O-])[O-])P(=O)([O-])[O-])nn1.[Na+].[Na+].[Na+].[Na+]` [Compound 1], in [7], the “effect on intracellular GGPP levels” value was “decreased GGPP levels”. Also, the “disruption … (Rab6 in aqueous fraction)” value in [2] is recorded as “A similar pattern was displayed”. Further, the IC50 on GGTase II [5] is over 1000 µM. Moreover, the “disruption … (accumulation of unmodified Rap1a)” value in experiment [3] was “A similar pattern was displayed”. Moreover, the “effect on intracellular lambda light chain levels” value in experiment [4] is “induces an accumulation of intracellular lambda light chain equivalent to that induced by the positive control DGBP”. Further, on GGTase II [8], the “inhibition of GGTase II” value is on record as “does not inhibit GGTase II”. Further, the “effect on intracellular FPP levels” value in [9] is listed as “increased FPP levels”.

Turning to `CC(C)=CCC/C(C)=C\Cn1cc(CC(P(=O)([O-])[O-])P(=O)([O-])[O-])nn1.[Na+].[Na+].[Na+].[Na+]` [Compound 19, Sodium (Z)-(2-(1-(3,7-dimethylocta-2,6-dien-1-yl)-1H-1,2,3-triazol-4-yl)ethane-1,1-diyl)bis(phosphonate)], the “effect on intracellular GGPP levels” value in experiment [7] was “even more potently decreased GGPP levels; also recorded: depletes cells of GGPP”. Moreover, the “disruption … (Rab6 in aqueous fraction)” value in experiment [2] was “effectively disrupted both Rap1a and Rab6 geranylation”. In addition, the “GGDPS activity, comparison in words” value on GGDPS [6] is on record as “slightly less potent”. At GGTase II [5], the half-inhibitory concentration (IC50) was over 1000 µM and the “inhibitory activity against GGTase II” value is given as “neither of the individual olefin isomers (11 or 19) nor the related epoxides (12 or 20) displayed inhibitory activity”. Further, the “disruption … (accumulation of unmodified Rap1a)” value in experiment [3] is “effectively disrupted both Rap1a and Rab6 geranylation”. The “concentration at which unmodified Rap1a is observed” value in experiment [3] (Figure 3B) worked out at 1 µM. Besides, the “effect on intracellular lambda light chain levels” value in [4] is recorded as “This activity is a consequence of the neryl triazole 19; also recorded: disrupts monoclonal protein trafficking”. Further, in [9], the “effect on intracellular FPP levels” value is on record as “increased FPP levels; also recorded: increases intracellular FPP levels”.
